ATG4B inhibitor: ATG4B protease inhibitors, primary screen, biochemical, fluorescence, uHTS; AID 504462, 2011; inhibition, % at 8.33 µM; Cysteine protease ATG4B (Homo sapiens), Q9Y4P1; ATG4B cleavage of LC3-PLA2, NBD-HPC fluorescence, 1 h; 0.51% of 340,000 active; in the data active means inhibition above about 40%
Target sequence (Q9Y4P1 whole entry, looked up): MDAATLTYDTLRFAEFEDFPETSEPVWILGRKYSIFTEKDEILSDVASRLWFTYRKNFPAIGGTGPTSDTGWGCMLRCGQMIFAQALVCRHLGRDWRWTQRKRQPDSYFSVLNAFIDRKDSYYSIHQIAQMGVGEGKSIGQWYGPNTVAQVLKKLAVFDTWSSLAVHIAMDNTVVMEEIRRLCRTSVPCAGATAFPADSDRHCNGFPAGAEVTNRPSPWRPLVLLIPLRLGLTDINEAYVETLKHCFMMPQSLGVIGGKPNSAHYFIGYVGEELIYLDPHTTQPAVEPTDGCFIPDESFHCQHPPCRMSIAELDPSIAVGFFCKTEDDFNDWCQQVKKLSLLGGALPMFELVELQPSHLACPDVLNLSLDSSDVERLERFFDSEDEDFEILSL
SKN-1 block: suppressors of acrylamide-induced Pgst-4::GFP reporter in worms, primary screen, SKN-1 inhibitor project, whole organism, uHTS, GFP/RFP fluorescence ratio, strain VP596 | C. elegans VP596 Pgst-4::GFP/RFP ratio, 24 h | 0.49% of 360,000 active | inhibition, % at 21.8 µM | AID 624304, 2012;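 active means interference check ratio from 0.5 to 1.5 plus GFP to RFP signal ratio inhibition reaching or exceeding a fixed threshold, cut at about 30% in these data, passing the limit was not always enough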
MT1-MMP act inh: blockers of MT1-MMP proenzyme processing, primary screen, HT1080 RFP-PRO-GFP cells, GFP/RFP fluorescence | Matrix metalloproteinase-14 (Homo sapiens), P50281 | GFP/RFP ratio fluorescence, overnight; percent of plate control window, DMSO zero | GFP/RFP ratio change, % at 20 µM | 0.061% of 360,000 active | AID 651647, 2012;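 active means GFP/RFP ratio change of at least 30% with cell ATP level not reduced by more than half and red fluorescence within 50% of control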
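Assay system: HT1080 cells carrying an RFP-PRO-GFP reporter | Dosing: Single dose of 20 µM compound, 1% DMSO final | Incubation: Cells overnight before dosing, compound overnight, 37 °C, 5% CO2 | Evaluation: GFP/RFP fluorescence ratio | Control set: DMSO and RFP-L50D-GFP cell wells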
MPTP inh: mitochondrial permeability transition pore inhibitors, primary screen, biochemical, isolated mouse mitochondria, absorbance; Ca2+ swelling absorbance, 30 min; inhibition, % at 10 µM; 1.4% of 360,000 active;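 active means inhibition of 50% or more, scaled per plate between neutral and stimulator controls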;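 further: 0% = DMSO wells given calcium and 100% = 1 mM EGTA wells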
MPTP counter: fluorescence retest of MPTP screen hits in isolated mitochondria, single concentration | shares compounds with MPTP inh | membrane potential, Rhodamine 123 fluorescence | inhibition, % at 10 µM | 78% of 5,000 active | AID 624504, 2012; in the data active means inhibition above about 22%;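 further: 0% = DMSO vehicle and 100% = positive control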
MPTP abs DR: mitochondrial permeability transition pore inhibitors, dose response, biochemical, absorbance, uHTS hits | shares compounds with MPTP inh | isolated mitochondria swelling | IC50, µM | 58% of 780 active; in the data active means IC50 below about 20 µM
MPTP cs DR: fluorescent counter-screen in isolated mitochondria, dose response, counter-screen for MPTP inhibitor project, biochemical, fluorescence, uHTS hits; shares compounds with MPTP inh; isolated mitochondria counterscreen, fluorescence read-out; IC50, µM; 49% of 780 active; AID 651564, 2012; in the data active means IC50 below about 80 µM
Starred values were filed as active, the others as inactive; i = inactive; x = no result shown. An excerpt weighted towards active compounds, which were near 2.3% of everything screened.

SMILES	ATG4B inhibitor	SKN-1 block	MT1-MMP act inh	MPTP inh	MPTP counter	others
COc1ccc(OC)c(N2C(=O)c3cccnc3C2=O)c1	0	0	0	-1	x
Nc1cnc(Nc2ccc(Br)cc2)nc1N	8	27	11	-1	x
COc1ccc(N(CC(=O)Nc2ccccc2C(F)(F)F)C2=NC3CS(=O)(=O)CC3S2)cc1 (stereo unspecified)	-8	-10	0	-1	x
CNC(=O)c1cc2c(-c3ccccc3)nn(C)c2s1	2	17	12	1	x
Cc1cc(N=Nc2ccccc2C(=O)O)c(C)c(C)c1O	13	22	14	56*	36*
CC(=O)c1cccc(NC(=O)/C(=C\c2cccnc2)NC(=O)c2ccco2)c1	-1	-6	0	3	x
c1ccc(CN2CCC(Nc3ncnc4sccc34)CC2)cc1	-6	-17	1	-4	x
CCOC(=O)N(C)c1c(CC)nc2c(OCc3ccc(C(F)(F)F)cc3)cccn12	x	-2	-11	1	x
CCCCOc1ccc(C(=O)Nc2ccc(N3CCN(C)CC3)cc2)cc1	0	-2	5	90*	-8	MPTP abs DR=i;MPTP cs DR=>80
COc1cccc(CNCCc2c[nH]c3ccccc23)c1OCc1ccccc1	13	-8	-21	85*	60*
CC(=O)NC(NC(=S)Nc1ccc(S(N)(=O)=O)cc1)C(Cl)(Cl)Cl (stereo unspecified)	-4	-8	-3	2	x
CCCCOc1ccc(CSCCN=C(N)N)cc1	2	-2	-3	72*	6	MPTP abs DR=4.3*;MPTP cs DR=24*
N#Cc1ccc(NC(=O)N2CCC(c3nc4c(nnn4Cc4cccc(Cl)c4)c(=O)[nH]3)CC2)cc1	-17	9	8	56*	28*
O=C(c1ccccc1Cl)N1CCN(C(=O)C2CCCO2)CC1 (stereo unspecified)	-1	-1	4	0	x
CC1(C(=O)NCc2ccccc2)Cc2c(-c3ccc4c(c3)OCO4)ccnc2O1 (stereo unspecified)	x	-5	14	0	x
CCc1nc(NCCN)c(C#N)c2c1CSC(C)(C)C2	-12	16	3	80*	-10	MPTP abs DR=17*;MPTP cs DR=>80
CC(C)(C)C(=O)Cn1c(=N)n(Cc2ccccc2Cl)c2ccccc21	-7	-4	-2	56*	-3	MPTP abs DR=11*;MPTP cs DR=55*
Cc1nc(NC(=O)c2ccccc2)sc1-c1csc(NCCc2ccccc2)n1	28	27	-17	-2	x
Cc1nn(C)c(C)c1CN(Cc1nc(CCC(C)C)no1)C(C)C	8	-4	10	103*	93*
O=C(c1ccco1)n1nc(NCc2ccccc2)nc1NCc1ccccc1	27	31	4	-3	x
CN1CCN(CCC(=O)Nc2ccc(OCc3ccccc3)cc2)CC1	4	-12	1	3	x
O=C(Nc1ccc(Cl)c(C(F)(F)F)c1)c1ccncc1	-2	-7	-5	-1	x
Fc1ccc(Cn2nnc(-c3ccc(Cl)cc3)n2)cc1	8	17	6	-1	x
Cc1cc(C(=O)CSc2nc3ccccc3c(=O)n2C)c(C)n1Cc1ccc2c(c1)OCO2	-12	-2	2	97*	94*
O=C(CSc1ncnc2c1cnn2-c1ccccc1)Nc1ccccc1	0	24	0	80*	43*
SMILES	ATG4B inhibitor	SKN-1 block	MT1-MMP act inh	MPTP inh	MPTP counter	others
CN1CCc2c(OCC(=O)N3CCC(Cc4ccccc4)CC3)cccc2C1=O	2	2	-5	82*	49*
O=S(=O)(NCC(Nc1ccc(Cl)cc1)c1ccccc1)c1ccc(Cl)cc1 (stereo unspecified)	-4	-3	-8	87*	85*
O=C(Nc1ncc(S(=O)(=O)c2ccc([N+](=O)[O-])cc2)s1)c1ccc2ccccc2c1	-2	-10	-2	94*	31*
O=S(=O)(c1ccccc1)N1CCC(O)(CSc2ccc(Cl)cc2)CC1	4	-2	1	98*	84*
O=C(Nc1ccc(F)c(Cl)c1)C1CC2CCC1C2 (stereo unspecified)	-1	13	-5	57*	79*
O=C(COc1ccc(Cl)cc1)Nc1ccc(Cc2ccncc2)cc1	-7	4	1	75*	72*
CCc1ccc(-c2cc(C(F)(F)F)n3nc(C(=O)Nc4cnn(Cc5ccc(C)cc5)c4)cc3n2)s1	12	-2	-1	1	x
Cc1nc(SCC(=O)NCC2CCCO2)c2c3c(sc2n1)CCCC3 (stereo unspecified)	2	10	-2	-2	x
CC(=O)Nc1cccc(NC(=O)Nc2ccc(C)c(Cl)c2)c1	-2	-4	1	3	x
COC(=O)c1ccc(NC(=S)NCCc2ccc(OC)cc2)cc1	-5	-4	4	8	x
O=C(CSc1ncc(-c2ccc(F)cc2)n1Cc1ccco1)Nc1ccc2c(c1)OCO2	18	10	2	85*	62*
Cc1ccc2c(c1)c1c(n2CC(O)CN2CCCCCC2)CCCC1 (stereo unspecified)	1	-13	-3	1	x
Cc1cc(=O)c2ccc(C(F)(F)F)cc2[nH]1	4	-5	-3	1	x
O=C(CCN1C(=O)c2ccccc2S1(=O)=O)NCc1ccccc1Cl	-5	-4	3	-2	x
O=C(Nc1ccc(Cl)c(Cl)c1)Nc1nnc(CC2=CCCCC2)s1	-3	3	-9	89*	11	MPTP abs DR=3.5*;MPTP cs DR=<2.5*
O=C(Nc1cccc(Cl)c1)Nc1csc([N+](=O)[O-])c1	5	-11	-12	72*	69*
Cc1csc2ncnc(NNC(=O)c3ccc(Cl)cc3)c12	8	2	-4	55*	39*
N=Nc1c(O)n(CC(=O)Nc2ccccc2)c2ccccc12	3	11	-1	-1	x
O=C(COc1ccc2ccccc2c1)Nc1ccc(Cc2ccncc2)cc1	-5	-1	4	94*	88*
O=C(NCCCCc1ccccc1)Nc1cccc(F)c1	16	-1	1	56*	96*
CC(=O)C1=C(C)Nc2ncnn2C1c1ccc(Cl)cc1Cl (stereo unspecified)	-1	0	-2	13	x

Screening data deposited in PubChem BioAssay by Sanford-Burnham Center for Chemical Genomics.
